Series [1] concerns P388. Kind of series: (§1) The % increase in lifespan of treated animals over that of control group of animals injected with tumor alone. It is filed as functional, Mus musculus.
Series [2] has as its system P388. Nature of the series: (§2) Highest nontoxic optimal dose administered intraperitoneally after inoculation of P388 leukemia cells. It is filed as functional, Mus musculus. The method, boiled down: (§3)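 Mice were inoculated with 10^6 P388 leukemia cells. Drug was given intraperitoneally in 30% v/v EtOH/water on days 1, 5 and 9 after inoculation. OD is the highest nontoxic dose in mg/kg per day.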

A short description of series [3]: Lipophilicity (Rm). It is filed as physicochemical. The following applies: chromatographic, drug cations at pH 1-2.
Series [4] has as its system L1210. Nature of the series: In vitro inhibitory dose that reduces L1210 cell line by 50% when added for a period of 70h. Format: functional. The following applies: Mus musculus, L1210, 70 h; read-out: ID50 (the source's name). A digest of the protocol: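 L1210 cultures were exposed to drug for 70 h, and cells were then counted. IC50 is the drug concentration (nM) that reduces cell numbers to 50% of untreated controls.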

The test system of series [5] is P388. Described as §1. Format: functional, Mus musculus. The source holds these as a separate data set.
Series [6] concerns P388. The series is described as §2. Format: functional, Mus musculus. The method, boiled down: as §3
The source holds these as a separate data set.

Series [7] in a line: Chromatographic measure of drug lipophilicity determined for drug cations was evaluated. It is filed as physicochemical.

In series [1], `c1ccc2c(NCCCNCCCNc3c4ccccc4nc4ccccc34)c3ccccc3nc2c1` registered an ILS of under 20%. In series [2], this compound registered an OD of 5 mg/kg. For the same compound, the Rm in series [3] is given as -0.53. Also, the IC50 in series [4] was determined as 480 nM.

In series [1], `O=C(CCNc1c2ccccc2nc2ccccc12)NCCCNc1c2ccccc2nc2ccccc12` registered an ILS of under 20%. For the same compound, the OD in series [2] came to 15 mg/kg. The compound also yielded a Rm in series [3] of -0.28. Also, the IC50 in series [4] is over 3500 nM.

Consider `Cn1nc(C(=O)NCCNc2c3ccccc3nc3ccccc23)cc1C(=O)NCCNc1c2ccccc2nc2ccccc12`, for which, in series [1], the ILS is recorded as 46%. The same compound had an OD in series [2] of 20 mg/kg. The compound further showed a Rm in series [3] of -0.3. Moreover, the IC50 in series [4] was determined as 13 nM.

Consider `c1ccc2c(NCCCCCCCCCCNc3c4ccccc4nc4ccccc34)c3ccccc3nc2c1`, for which the ILS in series [1] is recorded as under 20%. The compound further yielded an OD in series [2] of 5.9 mg/kg. The Rm in series [3] came to 0.45. The IC50 in series [4] came out at 280 nM.

For `c1ccc2c(NCCCN3CCN(CCCNc4c5ccccc5nc5ccccc45)CC3)c3ccccc3nc2c1`, the ILS in series [5] and in series [1] was under 20% in each case. Besides, the OD in series [6] and in series [2] was 3 mg/kg throughout. The Rm in series [7] and in series [3] was -0.72 in each case.

In series [1], `c1ccc2c(NCCCCNCCCNc3c4ccccc4nc4ccccc34)c3ccccc3nc2c1` gave an ILS of under 20%. Moreover, the OD in series [2] came out at 10 mg/kg. For the same compound, in series [3], the Rm was -0.39. Besides, the IC50 in series [4] was found to be 29 nM.

In the case of `O=C(CNc1c2ccccc2nc2ccccc12)NCCCNc1c2ccccc2nc2ccccc12`, the ILS in series [1] is recorded as under 20%. The same compound returned an OD in series [2] of 50 mg/kg. Further, the Rm in series [3] is recorded as -0.24. Besides, the IC50 in series [4] was over 3500 nM.

Take `c1ccc2c(NCCNCCNCCNc3c4ccccc4nc4ccccc34)c3ccccc3nc2c1`: in series [1], the ILS is recorded as under 20%. Further, in series [2], the OD came to 10 mg/kg. This compound had a Rm in series [3] of -0.9. For the same compound, the IC50 in series [4] turned out to be 2900 nM.

With `c1ccc2c(NCCCCCCNc3c4ccccc4nc4ccccc34)c3ccccc3nc2c1`, in series [1], the ILS is reported as under 20%. Also, the OD in series [2] is 13.3 mg/kg. Also, in series [3], the Rm came to 0.15. Further, the IC50 in series [4] amounted to 110 nM.

For `O=C(CCCNc1c2ccccc2nc2ccccc12)NCCNc1c2ccccc2nc2ccccc12`, the ILS in series [1] is under 20%. This compound registered an OD in series [2] of 50 mg/kg. The Rm in series [3] is given as -0.19. Moreover, in series [4], the IC50 was over 3500 nM.

In the case of `c1ccc2c(NCCCCCCCCCNc3c4ccccc4nc4ccccc34)c3ccccc3nc2c1`, the ILS in series [1] was under 20%. Besides, the OD in series [2] was 5.9 mg/kg. This compound gave a Rm in series [3] of 0.4. Moreover, the IC50 in series [4] amounted to 160 nM.

In series [1], `c1ccc2c(NCCCCCCCCNc3c4ccccc4nc4ccccc34)c3ccccc3nc2c1` showed an ILS of under 20%. In series [2], the OD came out at 8.9 mg/kg. Moreover, in series [3], the Rm was 0.28. For the same compound, in series [4], the IC50 amounted to 170 nM.

`CN(CCCNc1c2ccccc2nc2ccccc12)CCCNc1c2ccccc2nc2ccccc12` showed an ILS in series [1] of under 20%. The OD in series [2] amounted to 10 mg/kg. Also, in series [3], the Rm is -0.65. For the same compound, the IC50 in series [4] came to 780 nM.

With `Nc1c2ccccc2nc2ccccc12` [AMINACRINE], in series [1], the ILS is under 20%. In series [2], this compound gave an OD of 20 mg/kg. Further, the Rm in series [3] is -0.08. Moreover, the IC50 in series [4] came out at 1900 nM.

The compound `Cn1nc(C(=O)NCCCNc2c3ccccc3nc3ccccc23)cc1C(=O)NCCCNc1c2ccccc2nc2ccccc12` yielded an ILS in series [1] of 65%. Moreover, the OD in series [2] stood at 20 mg/kg. The compound further yielded a Rm in series [3] of 0. Also, the IC50 in series [4] came to 55 nM.

Take `c1ccc2c(NCCN3CCN(CCNc4c5ccccc5nc5ccccc45)CC3)c3ccccc3nc2c1`: the ILS in series [1] is on record as under 20%. In series [2], this compound displayed an OD of 3 mg/kg. In series [3], this compound showed a Rm of -0.77. The IC50 in series [4] turned out to be 78 nM.

Consider `O=C(CCCNc1c2ccccc2nc2ccccc12)NCCCNc1c2ccccc2nc2ccccc12`, for which, in series [1], the ILS is under 20%. The OD in series [2] was 50 mg/kg. This compound also came in with a Rm in series [3] of -0.12. In addition, the IC50 in series [4] is over 3500 nM.

The compound `O=C(CCNc1c2ccccc2nc2ccccc12)NCCNc1c2ccccc2nc2ccccc12` had an ILS in series [1] of under 20%. In series [2], this compound yielded an OD of 50 mg/kg. This compound registered a Rm in series [3] of -0.43. Besides, in series [4], the IC50 was over 3500 nM.

`c1ccc2c(NCCCCNc3c4ccccc4nc4ccccc34)c3ccccc3nc2c1` returned an ILS in series [1] of under 20%. In series [2], this compound returned an OD of 30 mg/kg. This compound showed a Rm in series [3] of -0.21. In addition, the IC50 in series [4] was determined as 10800 nM.

`c1ccc2c(NCCCCCNc3c4ccccc4nc4ccccc34)c3ccccc3nc2c1` displayed an ILS in series [1] of under 20%. For the same compound, in series [2], the OD was 20 mg/kg. Also, in series [3], the Rm is listed as 0.02. Moreover, in series [4], the IC50 stood at 3700 nM.

Turning to `Cn1nc(C(=O)NCCCCNc2c3ccccc3nc3ccccc23)cc1C(=O)NCCCCNc1c2ccccc2nc2ccccc12`, the ILS in series [1] is reported as 26%. In series [2], this compound gave an OD of 8.9 mg/kg. The same compound returned a Rm in series [3] of 0.11. Besides, the IC50 in series [4] turned out to be 24 nM.

Regarding `O=C(CNc1c2ccccc2nc2ccccc12)NCCNc1c2ccccc2nc2ccccc12`, in series [1], the ILS is under 20%. Also, the OD in series [2] is 50 mg/kg. For the same compound, the Rm in series [3] is -0.41. Besides, the IC50 in series [4] was over 4000 nM.

Compound `c1ccc2c(NCCCCCCCNc3c4ccccc4nc4ccccc34)c3ccccc3nc2c1` registered an ILS in series [1] of under 20%. The compound also gave an OD in series [2] of 8.9 mg/kg. In series [3], the Rm is given as 0.21. Also, the IC50 in series [4] was 50 nM.

As to `c1ccc2c(NCCCNCCNCCCNc3c4ccccc4nc4ccccc34)c3ccccc3nc2c1`, the ILS in series [1] is given as under 20%. This compound also returned an OD in series [2] of 10 mg/kg. This compound also yielded a Rm in series [3] of -0.86. For the same compound, the IC50 in series [4] turned out to be 560 nM.
